High-throughput results as filed in PubChem BioAssay.
Rows were chosen to be rich in hits. Some 1.5% of all compounds tested hit in one or more screens of this group.
MT1-MMP act inh – inhibitors of human MT1-MMP activation; P50281; HT1080 RFP-PRO-GFP cells, GFP/RFP ratio fluorescence, overnight; percent of plate control window, DMSO zero; GFP/RFP ratio change, % at 20 µM; 360,000 compounds, 0.061% hits; AID 651647;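 active = GFP/RFP ratio change of at least 30% with cell ATP level not reduced by more than half and red fluorescence within 50% of control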
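Read-out: GFP/RFP fluorescence ratio; Test system: RFP-PRO-GFP reporter HT1080 cells; Compound dosing: single-point 20 µM compound, 1% DMSO; Times: overnight compound exposure at 37 °C.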
UCH37 DUB inh – blocks the human deubiquitinase UCH37; purified proteasome/UCH37, Ub-AMC cleavage fluorescence; inhibition, % (test concentration not listed); 330,000 compounds, 0.33% hits;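 active = mean inhibition over replicate wells above about 20%, limit read from the data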;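 note: 0% = compound-free wells with enzyme and 100% = wells lacking proteasome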
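system = Proteasome-associated human UCH37 deubiquitinase | amount = 0.15 nM proteasome as dispensed | medium = pH 7.4 Tris-HCl (50 mM) with ovalbumin, ATP-MgCl2, DTT | incubation = 30 min preincubation with enzyme, 25 min cleavage at room temperature | detection = AMC fluorescence 355/460 nm | read-out basis = percent inhibition | controls = no-proteasome and no-compound wells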
CendR NRP1 mod – modulators of CendR peptide binding to human neuropilin-1. O14786. FAM-RPARPAR peptide binding to NRP-1, fluorescence polarization. inhibition, % at 25 µM. 360,000 compounds, 0.85% hits;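 active = inhibition or corrected inhibition above about 18%, plus a signal ratio from 0.5 to 1.5, limit read from the data, passing the limit was not always enough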
CTSL1 counter – cathepsin L1 inhibition, PFM18AAP counter-screen | recombinant F. hepatica cathepsin L1, Z-Leu-Arg-MCA fluorescence | inhibition, % at 5.96 µM | 300,000 compounds, 0.49% hits | AID 1906;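 active = inhibition above the mean of all tested compounds plus 3 SD, set per screening campaign, cut at about 17% in these data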;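 note: 0% = plate median of test compound wells and 100% = 1 µM Z-Phe-Ala-diazomethylketone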
DAGLB inhibitor – diacylglycerol lipase beta (human) inhibition. Q8NCG7. HEK293T DAGLB membrane lysate, EnzChek fluorogenic substrate. inhibition, % at 5.17 µM. 340,000 compounds, 0.059% hits; in the data active = inhibition above about 34%;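 note: 0% = enzyme with vehicle and 100% = wells lacking enzyme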
Target sequence (Q8NCG7 whole entry, looked up): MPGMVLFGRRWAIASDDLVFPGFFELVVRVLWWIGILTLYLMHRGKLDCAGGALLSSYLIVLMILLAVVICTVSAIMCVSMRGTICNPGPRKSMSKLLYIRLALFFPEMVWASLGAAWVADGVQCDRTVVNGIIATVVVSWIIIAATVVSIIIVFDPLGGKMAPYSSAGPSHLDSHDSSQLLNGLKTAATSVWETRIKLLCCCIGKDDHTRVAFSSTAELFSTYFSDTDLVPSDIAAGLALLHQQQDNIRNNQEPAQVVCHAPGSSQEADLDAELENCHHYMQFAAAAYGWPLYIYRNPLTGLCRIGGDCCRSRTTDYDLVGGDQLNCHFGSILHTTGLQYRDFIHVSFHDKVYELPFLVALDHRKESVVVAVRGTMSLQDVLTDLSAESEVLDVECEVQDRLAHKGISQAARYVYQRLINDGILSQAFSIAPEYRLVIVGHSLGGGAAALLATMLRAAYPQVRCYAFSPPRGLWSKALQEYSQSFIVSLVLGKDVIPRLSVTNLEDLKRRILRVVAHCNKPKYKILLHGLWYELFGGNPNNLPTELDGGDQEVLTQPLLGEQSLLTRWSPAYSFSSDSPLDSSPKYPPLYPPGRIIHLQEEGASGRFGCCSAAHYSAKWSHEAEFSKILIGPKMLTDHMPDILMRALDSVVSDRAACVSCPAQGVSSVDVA
Numbers without * were called inactive; i = inactive; nt = no result given.

SMILES	MT1-MMP act inh	UCH37 DUB inh	CendR NRP1 mod	CTSL1 counter	DAGLB inhibitor
O=C(COc1ccccc1Cc1ccccc1)NCCCN1CCOCC1	2	-2	-8	20*	3
Cc1ccc(C=Nn2c(COc3ccccc3)n[nH]c2=S)cc1	nt	4	nt	nt	nt
O=C(c1ccc(S(=O)(=O)N2CCOCC2)cc1)N1CCc2ccccc21	1	-1	24*	0	2
O=C(CSc1nc2ccccc2n1Cc1ccccc1)N/N=C/c1ccccc1C(=O)O	6	nt	-15	1	1
Cn1c(=O)c2cc(S(=O)(=O)NC(Cc3ccccc3)C(=O)NCc3ccco3)ccc2n(C)c1=O (stereo not drawn)	16	3	3	31*	0
NC(=O)NNC(=S)Nc1cccc2ccccc12	7	-2	-6	91*	-2
Cn1ccsc1=NC(=O)Nc1ccccc1	nt	4	nt	nt	nt
O=S(=O)(c1ccccc1)c1cnc2ccccc2c1	3	-1	26*	-1	1
Cc1c(NC(=O)c2c(O)c3ccccc3n(C)c2=O)c(=O)n(-c2ccccc2)n1C	-2	1	32*	-2	-2
CC(=NNC(=O)c1ccc(CSc2cccc3cccnc23)cc1)C1CCCCC1	nt	-43	nt	nt	nt
CCN(CCCNC(=O)CNC(=O)c1nn(-c2ccc(OC)cc2OC)c(=O)c2ccccc12)c1cccc(C)c1	-5	4	25*	6	8
CCCOc1ccc(/C(O)=C2/C(=O)C(=O)N(CCCOC)C2c2cccnc2)cc1 (stereo not drawn)	-1	5	28*	4	0
CCN(CC)CC(=O)Nc1ccc(-c2nc3cc(NC(=O)CN(CC)CC)ccc3o2)cc1	11	-312	17*	6	-4
Cc1ccc(C)n1-c1ccc(-c2nnco2)cc1	nt	nt	-6	-1	-1
Nc1ccc(C(=O)n2c3ccccc3c3ccccc32)cc1	3	28*	9	4	-5
CCN(CC)CCNC(=O)c1cc2cc3ccc(OC)cc3nc2o1	1	i	8	-1	0
NC(=NO)c1nc(N2CCCC2)nc(N2CCCC2)n1	nt	5	nt	nt	nt
Cc1ccc(NC(=O)c2ccccc2[N+](=O)[O-])nc1	-1	3	30*	-3	1
Cc1ccc(NC(=O)c2ncn(CCCNCCCc3ccccc3)n2)cc1C	2	nt	33*	nt	-2
CCOc1cc(C=Nn2cnnc2)ccc1OCC(=O)Nc1ccccc1OC	nt	1	nt	nt	nt
CCOC(=O)NN=Cc1c(C)nn(-c2ccccc2Cl)c1Cl	nt	-1	nt	nt	nt
COc1ccccc1C(=O)N/C(=C\c1ccccc1)C(=O)NCc1ccco1	-1	2	-1	17*	1
O=C(CNC(=O)C1CCCCC1)OCC(=O)c1ccc(Cl)s1	2	1	0	18*	1
COc1ccccc1C=NNC(=O)c1nnn(-c2nonc2N)c1CSC1=NCCS1	nt	5	nt	nt	nt
Cc1ccc(OCC(=O)NN=Cc2cn(C)c3ccccc23)c([N+](=O)[O-])c1	nt	3	nt	nt	nt
SMILES	MT1-MMP act inh	UCH37 DUB inh	CendR NRP1 mod	CTSL1 counter	DAGLB inhibitor
CCOC(=O)C(C(=O)NCc1ccc(F)cc1)c1ncc(C(F)(F)F)cc1Cl (stereo not drawn)	0	2	25*	3	-1
COc1ccc(C=NNC(=O)CCn2c3ccccc3c3ccccc32)cc1OC	nt	0	nt	nt	nt
NC(=S)N/N=C/c1c[nH]c2ccc(OCc3ccccc3)cc12	-2	nt	-6	55*	0
O=C(NNc1c2ccccc2nc2ccccc12)c1ccccc1Cl	9	7	6	18*	21
COc1ccc(C=NNC(=O)CC(=O)NCc2cccnc2)cc1	nt	-5	nt	nt	nt
O=C(CCl)Nc1ccc(Oc2cnc3ccccc3n2)cc1	-11	1	-1	23*	-3
CCCN(C(=O)CSc1cc(-c2ccccc2)c2ccc(OC)cc2n1)C1CCS(=O)(=O)C1 (stereo not drawn)	1	-11	-6	4	-1
